Experiments:
SNB-19 = assay: Growth inhibition of human SNB19 cells after 96 hrs by MTT assay; assay type: functional; conditions: SNB-19, 96 h
Summary of the method: (§1)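 Tested in the NCI 60-cell-line panel in five-dose format; GI50 and LC50 values reported for each cell line.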

HT-29 = assay: Growth inhibition of human HT-29 cells at 1 uM after 96 hrs by MTT assay; assay type: functional; set-up: scale not given: the % may be the effect or the level left
COLO 205 [1] = assay: Growth inhibition of human COLO205 cells at 1 nM after 96 hrs by MTT assay; assay type: functional; set-up: scale not given: the % may be the effect or the level left
UACC-62 = assay: Growth inhibition of human UACC62 cells at 1 uM after 96 hrs by MTT assay; assay type: functional; set-up: scale not given: the % may be the effect or the level left
ACHN = assay: Growth inhibition of human ACHN cells at 1 nM after 96 hrs by MTT assay; assay type: functional; set-up: scale not given: the % may be the effect or the level left
CAKI-1 [2] = assay: Growth inhibition of human Caki1 cells after 96 hrs by MTT assay; assay type: functional; conditions: CAKI-1, 96 h
[3] = Growth inhibition of human RPMI8266 cells at 1 uM after 96 hrs by MTT assay; assay type: functional; set-up: scale not given: the % may be the effect or the level left
T47D = assay: Growth inhibition of human T47D cells after 96 hrs by MTT assay; assay type: functional; summary of the method: as §1
PC-3 [4] = assay: Growth inhibition of human PC3 cells at 1 nM after 96 hrs by MTT assay; assay type: functional; set-up: scale not given: the % may be the effect or the level left
[5] = Growth inhibition of human RPMI8266 cells at 10 nM after 96 hrs by MTT assay; assay type: functional; set-up: scale not given: the % may be the effect or the level left
SN12C = assay: Growth inhibition of human SN12C cells at 1 uM after 96 hrs by MTT assay; assay type: functional; set-up: scale not given: the % may be the effect or the level left
SK-OV-3 [6] = assay: Growth inhibition of human SKOV3 cells at 1 uM after 96 hrs by MTT assay; assay type: functional; set-up: scale not given: the % may be the effect or the level left
CAKI-1 [7] = assay: Growth inhibition of human Caki1 cells at 10 nM after 96 hrs by MTT assay; assay type: functional; set-up: scale not given: the % may be the effect or the level left
A498 [8] = assay: Growth inhibition of human A498 cells at 1 nM after 96 hrs by MTT assay; assay type: functional; set-up: scale not given: the % may be the effect or the level left
PC-3 [9] = assay: Growth inhibition of human PC3 cells at 100 nM after 96 hrs by MTT assay; assay type: functional; set-up: scale not given: the % may be the effect or the level left
DU-145 = assay: Growth inhibition of human DU145 cells after 96 hrs by MTT assay; assay type: functional; conditions: DU-145, 96 h
[10] = Growth inhibition of human Hs 578T cells at 1 nM after 96 hrs by MTT assay; assay type: functional; set-up: scale not given: the % may be the effect or the level left
OVCAR-5 [11] = assay: Growth inhibition of human OVCAR5 cells at 1 uM after 96 hrs by MTT assay; assay type: functional; set-up: scale not given: the % may be the effect or the level left
HCC 2998 = assay: Growth inhibition of human HCC2998 cells at 100 nM after 96 hrs by MTT assay; assay type: functional; set-up: scale not given: the % may be the effect or the level left
K562 = assay: Growth inhibition of human K562 cells after 96 hrs by MTT assay; assay type: functional; conditions: K562, 96 h
Summary of the method: (§2)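 Run in the NCI 60 human tumour cell line panel as a five-dose assay. GI50 and LC50 were reported for each cell line.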

MOLT-4 = assay: Growth inhibition of human MOLT4 cells at 100 nM after 96 hrs by MTT assay; assay type: functional; set-up: scale not given: the % may be the effect or the level left
RXF 393 = assay: Growth inhibition of human RXF393 cells at 10 uM after 96 hrs by MTT assay; assay type: functional; set-up: scale not given: the % may be the effect or the level left
[12] = Antitumor activity against human KB3 cells after 96 hrs by MTT assay; assay type: functional, cell-based; conditions: KB3, 96 h
Summary of the method: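 Human KB-3 carcinoma cells exposed to increasing compound concentrations; viability read by MTT colorimetric assay after 96 h. Values are means of triplicate assays, expressed relative to untreated controls.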

MCF7 [13] = assay: Growth inhibition of human MCF7 cells at 1 uM after 96 hrs by MTT assay; assay type: functional; set-up: scale not given: the % may be the effect or the level left
TK-10 [14] = assay: Growth inhibition of human TK10 cells at 10 uM after 96 hrs by MTT assay; assay type: functional; set-up: scale not given: the % may be the effect or the level left
TK-10 [15] = assay: Growth inhibition of human TK10 cells at 1 uM after 96 hrs by MTT assay; assay type: functional; set-up: scale not given: the % may be the effect or the level left
MDA-MB-231 = assay: Growth inhibition of human MDA-MB-231 cells after 96 hrs by MTT assay; assay type: functional; conditions: MDA-MB-231, 96 h; summary of the method: as §2
UO-31 = assay: Growth inhibition of human UO31 cells at 1 uM after 96 hrs by MTT assay; assay type: functional; set-up: scale not given: the % may be the effect or the level left
A498 [16] = assay: Growth inhibition of human A498 cells at 10 nM after 96 hrs by MTT assay; assay type: functional; set-up: scale not given: the % may be the effect or the level left
OVCAR-8 [17] = assay: Growth inhibition of human OVCAR8 cells at 10 uM after 96 hrs by MTT assay; assay type: functional; set-up: scale not given: the % may be the effect or the level left
NCI/ADR-RES = assay: Growth inhibition of human NCI/ADR-RES cells at 1 nM after 96 hrs by MTT assay; assay type: functional; set-up: scale not given: the % may be the effect or the level left
SK-OV-3 [18] = assay: Growth inhibition of human SKOV3 cells at 1 nM after 96 hrs by MTT assay; assay type: functional; set-up: scale not given: the % may be the effect or the level left
HOP-92 = assay: Growth inhibition of human HOP92 cells at 10 uM after 96 hrs by MTT assay; assay type: functional; set-up: scale not given: the % may be the effect or the level left
Malme-3M = assay: Growth inhibition of human MALME-3M cells after 96 hrs by MTT assay; assay type: functional; summary of the method: as §2
OVCAR-8 [19] = assay: Growth inhibition of human OVCAR8 cells at 1 uM after 96 hrs by MTT assay; assay type: functional; set-up: scale not given: the % may be the effect or the level left
HCT-15 = assay: Growth inhibition of human HCT15 cells at 100 nM after 96 hrs by MTT assay; assay type: functional; set-up: scale not given: the % may be the effect or the level left
COLO 205 [20] = assay: Growth inhibition of human COLO205 cells at 1 uM after 96 hrs by MTT assay; assay type: functional; set-up: scale not given: the % may be the effect or the level left
MCF7 [21] = assay: Growth inhibition of human MCF7 cells at 10 nM after 96 hrs by MTT assay; assay type: functional; set-up: scale not given: the % may be the effect or the level left
EKVX = assay: Growth inhibition of human EKVX cells at 1 uM after 96 hrs by MTT assay; assay type: functional; set-up: scale not given: the % may be the effect or the level left
[22] = Growth inhibition of human RPMI8266 cells at 100 nM after 96 hrs by MTT assay; assay type: functional; set-up: scale not given: the % may be the effect or the level left
OVCAR-5 [23] = assay: Growth inhibition of human OVCAR5 cells at 10 uM after 96 hrs by MTT assay; assay type: functional; set-up: scale not given: the % may be the effect or the level left
[24] = read-out: LC50 (the source's name)
[25] = read-out: Log10GI50 (converted)
[26] = read-out: Log10LC50 (converted)

Compound C=C(C)[C@H]1CC=C(C)C2=CO[C@@H](c3ccccc3F)[C@@H]21 has a GI50 (SNB-19; read-out: GI50) of 10.7 µM, a CC50 (SNB-19; [24]) of 47.4 µM and a GI50 (SNB-19; [25]) of 10.7 µM. For the same compound, the CC50 (SNB-19; [26]) was 47.9 µM, the TGI (SNB-19; read-out: Log10TGI (converted)) was 22.4 µM and the TGI (SNB-19; read-out: TGI) was 22.5 µM. It also gave an Activity (HT-29) of 22%, an Activity (COLO 205 [1]) of 101% and an Activity (UACC-62) of 29%. For the same compound, the Activity (ACHN) was 96%, the GI50 (CAKI-1 [2]; read-out: GI50) was 5.5 µM and the CC50 (CAKI-1 [2]; [24]) was greater than 100 µM. It also gave a GI50 (CAKI-1 [2]; [25]) of 5.5 µM, a CC50 (CAKI-1 [2]; [26]) greater than 100 µM and a TGI (CAKI-1 [2]; read-out: Log10TGI (converted)) of 39.8 µM. It also gave a TGI (CAKI-1 [2]; read-out: TGI) of 39.8 µM, an Activity [3] of -52% and a GI50 (T47D; read-out: GI50) of 2.24 µM. The CC50 (T47D; [24]) was greater than 100 µM, the GI50 (T47D; [25]) was 2.24 µM and the CC50 (T47D; [26]) was greater than 100 µM. The TGI (T47D; read-out: Log10TGI (converted)) was 11 µM, the TGI (T47D; read-out: TGI) was 11.1 µM and the Activity (PC-3 [4]) was 95%. The Activity [5] was 56%, the Activity (SN12C) was 44% and the Activity (SK-OV-3 [6]) was 59%. The Activity (CAKI-1 [7]) was 93%, the Activity (A498 [8]) was 82% and the Activity (PC-3 [9]) was 70%. It also gave a GI50 (DU-145; read-out: GI50) of 5.53 µM, a CC50 (DU-145; [24]) of 94.5 µM and a GI50 (DU-145; [25]) of 5.5 µM. The CC50 (DU-145; [26]) was 95.5 µM, the TGI (DU-145; read-out: Log10TGI (converted)) was 26.3 µM and the TGI (DU-145; read-out: TGI) was 26.1 µM. It also gave an Activity [10] of 83%, an Activity (OVCAR-5 [11]) of 126% and an Activity (HCC 2998) of 97%. It also gave a GI50 (K562; read-out: GI50) of 2.04 µM, a CC50 (K562; [24]) of 49.3 µM and a GI50 (K562; [25]) of 2.04 µM. It also gave a CC50 (K562; [26]) of 49 µM, a TGI (K562; read-out: Log10TGI (converted)) of 13.2 µM and a TGI (K562; read-out: TGI) of 13.2 µM. It also gave an Activity (MOLT-4) of 81%, an Activity (RXF 393) of 98.38% and an IC50 [12] of 1 µM. The Activity (MCF7 [13]) was 26%, the Activity (TK-10 [14]) was 113.66% and the Activity (TK-10 [15]) was 48%. The GI50 (MDA-MB-231; read-out: GI50) was 6.73 µM, the CC50 (MDA-MB-231; [24]) was 55.9 µM and the GI50 (MDA-MB-231; [25]) was 6.76 µM. The CC50 (MDA-MB-231; [26]) was 56.2 µM, the TGI (MDA-MB-231; read-out: Log10TGI (converted)) was 22.4 µM and the TGI (MDA-MB-231; read-out: TGI) was 22.3 µM. For the same compound, the Activity (UO-31) was 42%, the Activity (A498 [16]) was 91% and the Activity (OVCAR-8 [17]) was 94.8%. The Activity (NCI/ADR-RES) was 105%, the Activity (SK-OV-3 [18]) was 98% and the Activity (HOP-92) was 66.62%. It also gave a GI50 (Malme-3M; read-out: GI50) of 2.78 µM, a CC50 (Malme-3M; [24]) of 43.8 µM and a GI50 (Malme-3M; [25]) of 2.75 µM. The CC50 (Malme-3M; [26]) was 43.7 µM, the TGI (Malme-3M; read-out: Log10TGI (converted)) was 15.1 µM and the TGI (Malme-3M; read-out: TGI) was 15.1 µM. The Activity (OVCAR-8 [19]) was 59%, the Activity (HCT-15) was 84% and the Activity (COLO 205 [20]) was 50%. For the same compound, the Activity (MCF7 [21]) was 103%, the Activity (EKVX) was 23% and the Activity [22] was 23%. The Activity (OVCAR-5 [23]) was 100.16%.
